# Assay results as given in publication PMC5977998 (Journal of the American Chemical Society, 2017).
# Columns and labels:
# [1] = system: BCL2 i-motif / BCL2 transcription; settings: cited from earlier work
# SK-N-SH = experiment: MTS cytotoxicity assay in SK-N-SH; assay type: cell-based; settings: read-out: IC50 concentration in SK-N-SH
# [2] = system: PDGFR-β Py41 WT i-motif FRET probe; experiment: i-motif FRET assay, WT probe; assay type: binding, human; settings: probe 20 nM, compound 200 nM, 30 min
# [3] = system: NO-NHE luciferase construct; experiment: Luciferase reporter assay, NO-NHE construct; assay type: cell-based, human; settings: HEK 293, 100 μM, 24 h
# [4] = system: PDGFR-β Py41 R1 mutant i-motif FRET probe; experiment: i-motif FRET assay, R1 mutant probe; assay type: binding, human
# [5] = system: R1 mutant PDGFR-β i-motif; experiment: CD spectral and thermal-melt analysis with R1 mutant i-motif; assay type: binding, human
# Procedure, shortened: (§1)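 Oligo at 5 μM final in 10 mM sodium cacodylate, pH 6.5. Heated to 95 °C for 5 min, slowly cooled to room temperature, then given molar equivalents of compound or DMSO for 30 min. CD spectra 230–350 nm at room temperature, triplicate scans averaged and baseline-corrected. Melts followed at 286 nm, 20–95 °C at 1 °C/min. Tm by nonlinear regression.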
# PDGFR-β transcript = experiment: qRT-PCR of PDGFR-β transcript in SK-N-SH; assay type: cell-based; settings: 24 h, relative to DMSO control
# HEK293 = experiment: MTS cytotoxicity assay in HEK293; assay type: cell-based, human; settings: read-out: IC50 in HEK 293
# WT PDGFR-β i-motif = experiment: CD spectral and thermal-melt analysis with WT i-motif; assay type: binding, human; settings: increasing concentrations of compound
# Procedure, shortened: as §1
# [6] = system: PDGFR-β promoter R1 mutant NHE luciferase construct; experiment: Luciferase reporter assay, R1 NHE construct; assay type: cell-based, human; settings: HEK 293, 100 μM, 24 h
# [7] = system: PDGFR-β promoter WT-NHE luciferase construct; experiment: Luciferase reporter assay, WT-NHE construct; assay type: cell-based, human; settings: 24 h
# [8] = system: PDGFR-β NHE WT 41-mer (FL Pu41); assay type: binding, human; settings: CD spectral and thermal melt analysis
# Procedure, shortened: (§2)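 Oligo at 5 μM final in 50 mM Tris-HCl with 50 mM K+, pH 7.4. Heated to 95 °C for 5 min, slowly cooled, then incubated 30 min with molar equivalents of compound or DMSO. CD 230–330 nm at room temperature, triplicate scans averaged and baseline-corrected. Melt at 262 nm from 20 to 95 °C at 1 °C/min. Tm by nonlinear regression, ±1 °C.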
# [9] = system: PDGFR-β 3′-end G-quadruplex; experiment: CD spectral and thermal-melt analysis with constituent PDGFR-β G-quadruplexes; assay type: binding, human
# Procedure, shortened: as §2
# [10] = system: PDGFR-β NHE G-quadruplexes; settings: cited from earlier work
compound,measurement,setting,value
CC(C)CCC[C@@H](C)[C@H]1CC[C@H]2[C@@H]3CC[C@H]4C[C@H](NC(=O)C[N+]5(C)CCCCC5)CC[C@]4(C)[C@H]3CC[C@]12C.[I-] [IMC48],effect on BCL2 transcription,[1],increased BCL2 transcription
COc1ccc2c(c1)CN([C@@H](C)[C@H]1CC[C@H]3[C@@H]4CC[C@H]5C[C@@H](O)CC[C@]5(C)[C@H]4CC[C@]13C)CO2 [IMC76],effect on BCL2 transcription,[1],decreasing BCL2 transcription
CN1CCc2ccccc2C1Cc1ccccc1NC(=O)c1sc2ccccc2c1Cl (stereo not shown) [NSC309874],IC50,SK-N-SH,100 µM
same,"increase in FRET signal, WT probe",[2],170%
same,"effect on luciferase activity, NO-NHE construct",[3],does not inhibit transcription
same,increase in FRET of the R1 mutant,[4]; FRET (pH 6.6) high-throughput screening,more than 2 fold
same,"increase in FRET signal, R1 mutant probe","[4]; probe 20 nM, compound 200 nM, 30 min",218%
same,effect on Tm of R1 mutant i-motif,[5]; CD thermal melt,small increase in Tm
same,effect on CD of R1 mutant i-motif,[5]; increasing concentrations of compound,little change in the CD
same,reduction of PDGFR-β expression,PDGFR-β transcript; 0.5 IC50 (50 μM),approximately 25%
same,reduction of PDGFR-β expression,PDGFR-β transcript; IC50 (100 μM),~50%
same,IC50,HEK293,> 100 µM
same,shift in λMAX of CD spectrum of WT i-motif,WT PDGFR-β i-motif,from 286 to 279
same,"downregulation of luciferase activity, R1 NHE construct",[6],~50%
same,"downregulation of luciferase activity, WT-NHE construct","[7]; HEK 293, 100 μM",approximately 45%
same,interaction with PDGFR-β G-quadruplex-forming sequence,[8],negligible interaction
Cc1c2ccncc2c(C)c2c1[nH]c1ccc(OCCN(C)C)cc12 [NSC338258],increase in thermal stability of 3′-end G-quadruplex,[9]; 1 mol equiv of compound,4 °C
same,increase in thermal stability of 3′-end G-quadruplex,[9]; 2 mol equiv of compound,9 °C
same,selectivity of luciferase inhibition WT-NHE versus NO-NHE,[7]; IC50 and 50% IC50 concentrations,moderate degree of selectivity
same,binding to PDGFR-β NHE compared with MYC promoter G-quadruplex,[10],binds almost as well to the PDGFR-β NHE as to the MYC promoter G-quadruplex
Cc1oc2nc1-c1nc(co1)-c1nc(co1)-c1nc(co1)-c1nc(co1)-c1nc(co1)C1=NC(CS1)c1nc-2c(C)o1 (stereo not shown) [telomestatin],G-quadruplex binding selectivity in PDGFR-β NHE,[10],appeared to bind selectively to the 3′-end G-quadruplex
same,effect on PDGFR-β,[10],produced a decrease in PDGFR-β
